Compound activity as filed in PubChem.
This is a sample that favours compounds with a hit; in the whole collection about 1.2% have one here.
PMI act hi M6P: increases human PMI activity with near-saturating mannose 6-phosphate; P34949; coupled PMI enzyme assay, resazurin fluorescence, 20 min; hits give high values; 1 = untreated enzyme, 0 = substrate-free blank; activation factor at 20 µM; 0.34% of 190,000 active; AID 1216;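 active = activation factor of 2 or more at 20 µM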
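Test system: Human PMI in coupled enzyme assay | Input: 15 ng/mL PMI | Medium: HEPES-buffered pH 7.4 with magnesium and detergent | Compound: One concentration, 20 µM, in 1% DMSO | Incubation: Enzyme reaction with compound 20 min at room temperature | Detection: Diaphorase-driven resazurin-to-resorufin fluorescence, excitation 544, emission 590 nm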
HMGR II inh: E. faecalis class II HMG-CoA reductase inhibition. purified E. faecalis HMGR, NADPH absorbance 340 nm kinetic. inhibition, % at 10 µM. 0.41% of 190,000 active. AID 1066;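 active = inhibition above a set limit, the median over all tested compounds plus 3 SD, cut at about 9.5% in these data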;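 also: enzyme runs in reverse so mevalonate oxidation gives rising NADPH absorbance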
NCF1 inh: inhibitors of human p47phox binding; P14598; p47phox/p22phox peptide binding, fluorescence polarization, 2 h; inhibition, % at 24.7 µM; 0.53% of 220,000 active; AID 1274;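 active = inhibition above about 30%, limit read from the data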
Target sequence (P14598 whole entry, looked up): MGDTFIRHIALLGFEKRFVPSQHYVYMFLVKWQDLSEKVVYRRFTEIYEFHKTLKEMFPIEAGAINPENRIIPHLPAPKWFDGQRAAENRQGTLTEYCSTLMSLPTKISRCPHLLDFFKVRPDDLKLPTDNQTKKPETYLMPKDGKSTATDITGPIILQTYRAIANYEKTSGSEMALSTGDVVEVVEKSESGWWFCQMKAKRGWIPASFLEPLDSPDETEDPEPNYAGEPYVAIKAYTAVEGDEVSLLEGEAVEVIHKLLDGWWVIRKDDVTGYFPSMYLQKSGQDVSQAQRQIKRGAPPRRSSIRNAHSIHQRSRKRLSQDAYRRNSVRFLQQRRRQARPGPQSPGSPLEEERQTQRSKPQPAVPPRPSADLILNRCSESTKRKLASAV
PMI act: phosphomannose isomerase (human) activation. P34949. purified human PMI, coupled resazurin fluorescence, 20 min; hits give high values; 1 = vehicle control, 0 substrate-free wells. activation factor at 20 µM. 0.005% of 190,000 active. AID 1214;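 active = activation factor of 2 or more at 20 µM, relative to plate controls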
Diaph act CS: activates diaphorase or chemically reduces, flagging diaphorase assay artifacts | Diaphorase/resazurin coupled assay, resorufin fluorescence, 16 min; hits give high values; 1 = vehicle wells, 0 = NADH-free wells | activation factor at 20 µM | 0.005% of 190,000 active;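 active = diaphorase activity raised at least twofold by the compound at 20 µM; inactive = activation factor below 2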
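Assay system: Purified diaphorase enzyme from Clostridium kluyveri | Amount: Enzyme 0.07 U/mL final | Dosing: Compound 20 µM once, DMSO 1% | Timing: 16 min reaction at room temperature | Detection: Fluorescence, excitation 544 nm and emission 590 nm | Evaluation: Higher resorufin formation from activation or reduction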
Redox H2O2 prof: compounds producing H2O2 with reducing agent – biochemical, NIH compound library profiling, artefact control for MLSCN library redox annotation, primary screen; AID 878; 0.03% of 200,000 active; activation, % at 10 µM; DTT-dependent redox cycling H2O2, phenol red/HRP absorbance; 100% = 100 µM peroxide control, 0% = buffer;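 active = activation of at least 50% relative to the plate's high and low controls in the primary single-dose screen; inactive = activation below 50%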;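 also: compound incubated with DTT at 0.8 mM final as the reducing agent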
Each line names hits and unclear results; the compound was inactive in the other large screens.

CCN1CCN(Cc2ccc(NC(=O)c3cc(NC(=O)c4cncc(-c5ccc(C#N)cc5)c4)cc(OC)c3)cc2C(F)(F)F)CC1	NCF1 inh 69 (no result: PMI act hi M6P, HMGR II inh, PMI act, Diaph act CS, Redox H2O2 prof)
COc1ccc(-c2cnnc(N/N=C/c3ccc(-c4ccc([N+](=O)[O-])cc4)o3)n2)cc1	NCF1 inh 60
O=C(CN1C(=O)C2C3C=CC(C3)C2C1=O)NCCN1CCCc2ccccc21 (stereo not given)	PMI act hi M6P 2.1
CCNS(=O)(=O)c1ccc(CCC(=O)NCc2ccccc2)cc1	none
Cc1ccc(-c2csc(NC(=O)CSc3nc4ccccc4c(=O)n3CCCN(C)C)n2)cc1	NCF1 inh 37
COCc1ccc(C(=O)N2CCCC(CCC(=O)NCc3ccccc3F)C2)o1 (stereo not given)	none
CN(C)c1ccc(/C=N/Nc2ccc(-n3ccnc3)nn2)cc1	PMI act hi M6P 2.2
Cc1ccc(-c2nnc(Oc3ccc(NC(=O)c4ccccc4)cc3)c3ccccc23)cc1	NCF1 inh 43
O=C(O)C1CCN(c2ccc(S(=O)(=O)N3CCOCC3)cc2[N+](=O)[O-])CC1	NCF1 inh 69
COc1ccc(NC(=O)COC(=O)CCCN2C(=O)c3ccccc3C2=O)cc1Cl	none
CC(Sc1ccc2nnc(-c3ccc(F)cc3)n2n1)C(=O)O (stereo not given)	PMI act hi M6P 2.2
Cc1ccc(-c2nnc3ccc(SC(C)C(=O)O)nn23)cc1 (stereo not given)	none
CN(C)CCCN1C(=O)C2CCc3[nH]c4ccccc4c3C2C1=O (stereo not given)	none
COc1ccc(C2NCCc3c2[nH]c2ccccc32)cc1CSc1nc2ccccc2s1 (stereo not given)	NCF1 inh 58
O=C(O)COc1ccc(S(=O)(=O)c2ccc(OCC(=O)O)cc2)cc1	NCF1 inh 34.9
CC(=O)Nc1ccc(C(=O)Nc2cccc(-c3cnc4ccccc4n3)c2)cc1	NCF1 inh 33
CCOC(=O)C1=c2/c(=C/c3ccncc3)c(N)c(C(=O)OC)n2C(=O)C(c2ccncc2)S1 (stereo not given)	none
Cc1nc(NC(=O)c2cccc(-c3cc4ccccc4oc3=O)c2)ccc1Br	NCF1 inh 40.6
Cc1cc(C(F)(F)F)nn1CC(=O)NCc1ccco1	none
N#CC(=C=[N-])c1nc2ccccc2nc1-[n+]1cccc(NC(=O)c2cccs2)c1	NCF1 inh 48 (no result: PMI act hi M6P, HMGR II inh, PMI act, Diaph act CS, Redox H2O2 prof)
O=C1NCCC/C1=N/Nc1cc(F)ccc1F	none (no result: PMI act hi M6P, HMGR II inh, PMI act, Diaph act CS, Redox H2O2 prof)
Cc1ccc(C2C(/C=C3/SC(=S)NC3=O)=C(c3cccs3)Oc3ccccc32)cc1 (stereo not given)	none
O=C(NC(c1ccc(Cl)cc1)c1cc(Cl)c2cccnc2c1O)c1cccnc1 (stereo not given)	NCF1 inh 31.7
Cc1[nH][nH]c(=O)c1C(c1ccc(-c2ccc(Cl)cc2Cl)o1)c1c(C)[nH][nH]c1=O	HMGR II inh 10
O=[N+]([O-])c1ccc(-c2ccc(/C=N/Nc3nc(N4CCCC4)nc(N4CCCC4)n3)o2)cc1	none
O=C(O)c1ccccc1CSc1nc2ccccc2n1Cc1ccccc1C(=O)O	HMGR II inh 11
Cc1ccc(N(CC(=O)N=Nc2c(O)[nH]c3ccccc23)S(C)(=O)=O)c(C)c1	none
CC(=O)c1ccc(NC(=O)C2C3C=CC(C3=C(c3ccccc3)c3ccccc3)C2C(=O)O)cc1 (stereo not given)	none
Clc1ccc(NNc2ccnc3cc(Cl)ccc23)cc1	HMGR II inh 15
Cn1nc([N+](=O)[O-])nc1Sc1nnnn1-c1ccc(C(=O)O)cc1	HMGR II inh 17
O=C(O)c1ccccc1N/N=C/c1c(Sc2nnnn2-c2ccccc2)nc2ccccn2c1=O	none (no result: PMI act hi M6P, HMGR II inh, PMI act, Diaph act CS, Redox H2O2 prof)
CC(NC(=O)c1cc(=O)[nH]c2ccccc12)c1ccccc1 (stereo not given)	HMGR II inh 12
CC(=O)/C(=N\Nc1ccc(Cl)cc1)Sc1nnc(-c2ccccc2)n1-c1ccccc1	PMI act hi M6P 2
CC(C)c1ccc(/C=N/n2cnnc2)cc1	none (no result: PMI act hi M6P, HMGR II inh, PMI act, Diaph act CS, Redox H2O2 prof)
O=C(CSc1nnc(CNC(=O)c2c(F)cccc2Cl)o1)Nc1ccc2c(c1)OCO2	NCF1 inh 31.1
CCCCCCCCC[n+]1cccc2c3ccccc3ccc21	none
O=C(NC(=S)Nc1nc(-c2ccc(Br)cc2)cs1)c1cccnc1	PMI act hi M6P 2.5
O=S(=O)(/C=C/c1ccccc1)N1CCN(Cc2ccccc2)CC1	none
COc1cccc(NC(=S)NN=C2CCCCCC2)c1	none
Cc1ccc(S(=O)(=O)c2ccc(NN)cc2)cc1	PMI act hi M6P 2.5
Cc1ccc(N=c2ssnc2Cl)cc1	none
O=C(CCN1C(=O)C2C3C=CC(C3)C2C1=O)NCCN1CCCc2ccccc21 (stereo not given)	PMI act hi M6P 2.1
O=C(O)c1ccccc1C(=O)NC1CCCCNC1=O (stereo not given)	none (no result: PMI act hi M6P, HMGR II inh, PMI act, Diaph act CS, Redox H2O2 prof)
COCc1cc(C)n(CC(=O)OC)c(=O)c1C#N	HMGR II inh 14
COc1ccc2cc(C(=O)C3CCCN(C(=O)/C=C/c4ccccn4)C3)ccc2c1 (stereo not given)	none
CCCC(=O)NC(c1ccc(OC)c(OC)c1)c1cc(Cl)c2cccnc2c1O (stereo not given)	none
COCCN=c1scc(C)n1/N=C/C1CC2C=CC1C2 (stereo not given)	none
O=C(CN1C(=O)S/C(=C\c2ccc(Cl)cc2)C1=O)NNC(=O)c1ccccc1O	NCF1 inh 49
Clc1ccccc1Cc1noc(CN2CCN(c3cnccn3)CC2)n1	NCF1 inh 32
Cc1ccc(NC(=O)Nc2ccc(S(N)(=O)=O)cc2)cc1	none
c1ccc(-c2nccc(-c3ccc(-n4cnc5ccccc54)cc3)n2)cc1	NCF1 inh 46
O=C1CCCC(=O)C1=C1SCCS1	none
CC(=O)N(C)c1ccc(NC(=O)COc2ccc(Br)cc2C)cc1	none
Cc1cc2cc(CCNC(=O)C3c4ccccc4Oc4ccccc43)c(=O)[nH]c2cc1C	none
CC(NC(=O)c1ccccc1N)c1ccccc1 (stereo not given)	none
COC(=O)c1cccc(NC(=O)Nc2ccccc2OC)c1	none
O=C(NC1CCCC1)C(c1ccncc1)N(C(=O)Cc1cccs1)c1ccccc1 (stereo not given)	HMGR II inh 10
COc1ccc2cc(C(c3nnnn3C3CCCC3)N3CCCCCC3)c3nnnn3c2c1 (stereo not given)	HMGR II inh 11
O=C(COc1cccc([N+](=O)[O-])c1)N/N=C/c1ccco1	HMGR II inh 9.6
O=C(c1cccs1)N(c1ccc(F)cc1)C1C=CS(=O)(=O)C1 (stereo not given)	HMGR II inh 17
